Test results from PubChem BioAssay.
Records with an inconclusive call do not appear.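 Rule for the calls, unless noted: active = inhibition over a set limit, the all-compound mean plus 3 SD, in both replicate runs; inconclusive = over that limit in just one replicate run; inactive = at or under that limit in both runs.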

Tests used:
[1] = S. cerevisiae growth inhibition in permissive medium (OD615), pilot counter-assay for S. cerevisiae lifespan shortening project, permissive growth control (AID 705;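 active = growth inhibition above 25% in both replicates, a cutoff set 3 SD above the mean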); conditions: OD615, 24 h, at 10 µM, active compounds read high
In short: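 System: engineered DeaD yeast; Medium: permissive raffinose/galactose medium; Compound dosing: 10 µM single dose, 0.25% DMSO; Incubation: 4 h cell pre-growth, 24 h exposure at 30 °C; Technique: OD at 615 nm; Evaluation: growth inhibition from lowered OD615 after 24 h.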

[2] = S. cerevisiae growth inhibition in restrictive medium, OD615, pilot screen, restrictive growth control, yeast lifespan reduction project (AID 706;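 active = growth inhibition above a set limit, 3 SD over mean compound inhibition, in both replicates, cut at about 43% in these data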;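 note: modified DeaD lifespan yeast strain shifted to restrictive glucose medium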); conditions: OD615, 48 h, at 10 µM, active compounds read high
In short: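 Material: modified S. cerevisiae; buffer or medium: CSMM-D glucose medium; doses: one concentration, 10 µM final, 0.25% DMSO; incubation: 48 h compound exposure at 30 °C; detection: optical density at 615 nm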

[3] = doxorubicin toxicity protection in MRP-1 cells – H69AR cells, CellTiter-Glo, duplicate, MRP-1 activator project, pilot screen (AID 807;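 active = viability increase at or above a cutoff of the median across tested compounds plus 3 SD, cut at about 8.5% in these data, passing the limit was not always enough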;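 note: compound pretreatment 18-22 h then 72 h combined with doxorubicin; 0% = doxorubicin alone and 100% = vehicle without doxorubicin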); conditions: H69AR viability with doxorubicin, CellTiter-Glo luminescence; at 10 µM; active compounds read high
[4] = viability of HCT116 without oncogenic beta-catenin – human colon tumor cells, pilot screen (AID 823;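 active = cell viability at or below a set limit in both duplicate runs, the limit being the all-compound median minus 4 SD, cut at about 23% in these data, passing the limit was not always enough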;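 note: 0% = wells killed by 20 µM Hyamine and 100% = untreated DMSO cell wells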); conditions: HCT116 beta-catenin knockout viability, CellTiter-Glo, 60 h; at 10 µM; active compounds read low
[5] = viability of PTEN-null HCT116 cells – cell-based, HCT116 clonal line, CellTiter-Glo, pilot screen (AID 824;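 active = viability at or below 27.92% in each of two runs, the all-compound median minus 4 SD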;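 note: 0% = 20 µM Hyamine control and 100% = vehicle cell control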); conditions: HCT116 PTEN-deleted viability, 60 h, at 10 µM, active compounds read low
[6] = RAM pathway blockade in budding yeast – dse1pr::URA3 reporter, 5-FOA selection, pilot screen (AID 869);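 note: 0% = DMSO wells with no growth and 100% = 10 µM 1-NA-PP1 with full growth; RAM network block rescues cells from 5-FOA so hits raise OD615 growth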; conditions: S. cerevisiae dse1pr::URA3 5-FOA growth, OD615, 2 d; at 10 µM; active compounds read high; strain carries analog-sensitive mutant Cbk1 kinase
[7] = RAM signaling pathway blockade in yeast – S. cerevisiae, Pdr1DBD-CYC8 efflux-inhibited sensitized strain, primary screen (AID 1298;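 active = RAM network inhibition above 8.4% in each of two replicates, 3 SD over the compound average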;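 note: 0% = DMSO untreated cells without growth and 100% = 10 µM 1-NA-PP1 full growth; higher means more yeast growth rescued from 5-FOA killing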); conditions: S. cerevisiae cbk1-as DSE1-URA3 strain, 5-FOA growth OD615, 2 d; at 50 µM; active compounds read high

O=c1oc(-c2cccnc2)nc2ccccc12
inactive: growth inhibition [1] -8.07% | growth inhibition [2] -3.38% | viability increase [3] -0.21% | viability [4] 107% | viability [5] 96.1% | inhibition [6] 0.595% | RAM network inhibition [7] -0.11%

O=C(NC1CCCc2ccccc21)C1CCN(c2c(N3CCCC3)c(=O)c2=O)CC1 (configuration not stated)
inactive: growth inhibition [1] -5.2% | growth inhibition [2] -2.66% | viability increase [3] -3.06% | viability [4] 92.4% | viability [5] 90% | inhibition [6] 1.51% | RAM network inhibition [7] -0.37%

CCCC(=O)N(Cc1cc2cc(C)ccc2[nH]c1=O)c1ccccc1OC
inactive: growth inhibition [1] 1.1% | growth inhibition [2] 1.19% | viability increase [3] -0.05% | viability [4] 80.7% | viability [5] 78% | inhibition [6] 1.04% | RAM network inhibition [7] 9.81%

O=C(Cn1nc(Cc2cccnc2)c2ccccc2c1=O)NCc1ccc2c(c1)OCO2
inactive: growth inhibition [1] 1.71% | growth inhibition [2] 5.04% | viability increase [3] -1.57% | viability [4] 97% | viability [5] 94.7% | inhibition [6] 0.55% | RAM network inhibition [7] -0.05%

O=C(CN1CCOc2ccccc21)NCc1ccc(F)cc1
inactive: growth inhibition [1] -29.5% | growth inhibition [2] 2.98% | viability increase [3] -5.89% | viability [4] 91.4% | viability [5] 85.8% | inhibition [6] 0.305% | RAM network inhibition [7] -0.84%

CCOC(=O)c1cnc2c(C)c(Cl)ccc2c1N1CCOCC1
inactive: growth inhibition [1] -1.27% | growth inhibition [2] -2.46% | viability increase [3] -6.05% | viability [4] 77% | viability [5] 81.3% | inhibition [6] 0.755% | RAM network inhibition [7] 3.29%

Nc1c(C(=O)NCc2ccccc2)nnn1Cc1ccc(F)cc1
inactive: growth inhibition [1] -1.67% | growth inhibition [2] -11.5% | viability increase [3] -0.8% | viability [4] 98.6% | viability [5] 92.1% | inhibition [6] 1.8% | RAM network inhibition [7] 3.21%

COc1ccc(S(=O)(=O)N2CCC(C(=O)N3CCc4ccccc4C3)CC2)cc1
inactive: growth inhibition [1] 11.1% | growth inhibition [2] -10.1% | viability increase [3] -5.43% | viability [4] 93.5% | viability [5] 85% | inhibition [6] 0.13% | RAM network inhibition [7] 2.53%

COc1ccc(C2CC(=O)N3CN(c4ccc(C)c(Cl)c4)CSC3=C2C#N)cc1 (configuration not stated)
inactive: growth inhibition [1] 5.58% | growth inhibition [2] 21.9% | viability increase [3] -5.36% | viability [4] 90.1% | viability [5] 89.5% | inhibition [6] 0.91% | RAM network inhibition [7] -1.96%

Cc1ccc(CC2CC(=O)N(c3cc(C)on3)C2=O)cc1 (configuration not stated)
inactive: growth inhibition [1] -17.8% | growth inhibition [2] -19.9% | viability increase [3] 0.79% | viability [4] 100% | viability [5] 94% | inhibition [6] 1.73% | RAM network inhibition [7] -0.79%

Cc1ccc(C)c(N2CCN(C(=O)CCc3nc4ccccc4[nH]3)CC2)c1
inactive: growth inhibition [1] 6.2% | growth inhibition [2] 7.36% | viability increase [3] 1.46% | viability [4] 80.9% | viability [5] 90.4% | inhibition [6] -0.165% | RAM network inhibition [7] -0.77%

COC(=O)c1c(-c2ccc(C)cc2)csc1N
inactive: growth inhibition [1] 1.67% | growth inhibition [2] 0.135% | viability increase [3] -3.98% | viability [4] 75.8% | viability [5] 87.8% | inhibition [6] -0.61% | RAM network inhibition [7] -1.79%

O=C(CSc1ccccn1)c1ccc(F)cc1
inactive: growth inhibition [1] 10.7% | growth inhibition [2] 17.6% | viability increase [3] -0.02% | viability [4] 100% | viability [5] 102% | inhibition [6] 2.88% | RAM network inhibition [7] 1.72%

CC(C)n1c(C(O)c2ccc3c(c2)OCO3)nc2ccccc21 (configuration not stated)
inactive: growth inhibition [1] -1.25% | growth inhibition [2] 0.5% | viability increase [3] 0.4% | viability [4] 94.8% | viability [5] 90.9% | inhibition [6] 0.905% | RAM network inhibition [7] 2.89%

Cn1c(C(=O)N2CCN(Cc3ccccc3)CC2)cc2c(=O)n(C)c3ccccc3c21
inactive: growth inhibition [1] 7.94% | growth inhibition [2] 3.57% | viability increase [3] -4.21% | viability [4] 74.8% | viability [5] 74.8% | inhibition [6] 0.905% | RAM network inhibition [7] 1.37%

c1ccc(CNc2nc3ccccc3[nH]2)cc1
inactive: growth inhibition [1] -4.7% | growth inhibition [2] 2.9% | viability increase [3] -5.29% | viability [4] 75.8% | viability [5] 80.7% | inhibition [6] 1.3% | RAM network inhibition [7] 0.44%

COc1ccccc1N1CCN(CC(=O)c2ccc3ccn(C(C)=O)c3c2)CC1
inactive: growth inhibition [1] -3.38% | growth inhibition [2] -12.2% | viability increase [3] -5.06% | viability [4] 88.2% | viability [5] 79.8% | inhibition [6] 1.14% | RAM network inhibition [7] 3.27%

O=C1c2ccccc2C(=O)N1CCCCN(C(=O)c1ccco1)c1ccc(Cl)cc1
inactive: growth inhibition [1] -1.78% | growth inhibition [2] -17.5% | viability increase [3] -2.82% | viability [4] 102% | viability [5] 91.1% | inhibition [6] 2.79% | RAM network inhibition [7] 5.33%

CCCn1c(CNC(=O)c2cccs2)nc2ccccc21
inactive: growth inhibition [1] -9.53% | growth inhibition [2] -7.64% | viability increase [3] -1.28% | viability [4] 101% | viability [5] 103% | inhibition [6] 2.32% | RAM network inhibition [7] 2.11%

O=C(Cn1ncc2c(=O)oc3ccccc3c21)NCC1COc2ccccc2O1 (configuration not stated)
inactive: growth inhibition [1] 4.09% | growth inhibition [2] -10.9% | viability increase [3] -1.36% | viability [4] 103% | viability [5] 98.2% | inhibition [6] 2.72% | RAM network inhibition [7] 3.56%

CCN(CC)c1cccc(OC2=NS(=O)(=O)c3ccccc32)c1
inactive: growth inhibition [1] -1.53% | growth inhibition [2] 0.2% | viability increase [3] -1.25% | viability [4] 99.1% | viability [5] 97.8% | inhibition [6] 1.63% | RAM network inhibition [7] 5.72%

O=C(NC1CCCC1)C1C2C=CC3(CN(Cc4cccs4)C(=O)C13)O2 (configuration not stated)
inactive: growth inhibition [1] -17.8% | growth inhibition [2] -17.1% | viability increase [3] -1.96% | viability [4] 94.8% | viability [5] 101% | inhibition [6] 0.615% | RAM network inhibition [7] 5%

Cc1ccc(-n2c(SCC(=O)Nc3cc(C)on3)nc3c(c2=O)SC(C)C3)cc1 (configuration not stated)
inactive: growth inhibition [1] -1.77% | growth inhibition [2] -14.4% | viability increase [3] -2.56% | viability [4] 87.5% | viability [5] 88.4% | inhibition [6] 0.5% | RAM network inhibition [7] 2.13%

CCC/C(O)=C1\C(=O)CC(C)(C)CC1=NCCO
inactive: growth inhibition [1] 1.41% | growth inhibition [2] 11.1% | viability increase [3] -0.35% | viability [4] 91.9% | viability [5] 98.6% | inhibition [6] 2.65% | RAM network inhibition [7] 3.31%

Cc1ccc(C(=O)c2ccccc2C(=O)O)c(O)c1
inactive: growth inhibition [1] -15.6% | growth inhibition [2] -4.92% | viability increase [3] 0.69% | viability [4] 94.8% | viability [5] 106% | inhibition [6] 0.835% | RAM network inhibition [7] 5.69%

C=C(C)Cn1c(C2CC(=O)N(Cc3ccccc3)C2)nc2ccccc21 (configuration not stated)
inactive: growth inhibition [1] -0.245% | growth inhibition [2] -1.79% | viability increase [3] -1.95% | viability [4] 97.1% | viability [5] 93.2% | inhibition [6] 1.46% | RAM network inhibition [7] 2.18%

CCOc1ccc(S(=O)(=O)N2CCN(S(=O)(=O)c3ccc(OCC)cc3)C(C)C2)cc1 (configuration not stated)
inactive: growth inhibition [1] -7.32% | growth inhibition [2] 1.25% | viability increase [3] -5.22% | viability [4] 93% | viability [5] 93.7% | inhibition [6] 1.27% | RAM network inhibition [7] 6.32%

Cc1cnc(NC(=O)c2ccc(-c3nc4ccccc4s3)o2)s1
inactive: growth inhibition [1] -7.12% | growth inhibition [2] 10.2% | viability increase [3] -3.16% | viability [4] 98.1% | viability [5] 96.3% | inhibition [6] 0.165% | RAM network inhibition [7] 0.78%

O=C(O)CCCC(=O)N1CCc2cc(S(=O)(=O)N3CCc4ccccc43)ccc21
inactive: growth inhibition [1] -2.29% | growth inhibition [2] -2.17% | viability increase [3] -0.98% | viability [4] 90.7% | viability [5] 91.8% | inhibition [6] 1.98% | RAM network inhibition [7] 1.3%

COCCn1c(SCC(=O)OCc2ccccc2)nc2c1c(=O)[nH]c(=O)n2C
inactive: growth inhibition [1] 4.3% | growth inhibition [2] 1.99% | viability increase [3] 1.83% | viability [4] 98.6% | viability [5] 105% | inhibition [6] 0.815% | RAM network inhibition [7] 5.05%

CCN1CCCC(NC(=O)c2scc3c2CCCC3)C1 (configuration not stated)
inactive: growth inhibition [1] -8.03% | growth inhibition [2] -5.2% | viability increase [3] -2.12% | viability [4] 96.5% | viability [5] 95.1% | inhibition [6] 0.625% | RAM network inhibition [7] -0.09%

COCCNC(=O)CN(c1ccccc1OC)S(C)(=O)=O
inactive: growth inhibition [1] -6.76% | growth inhibition [2] 1.17% | viability increase [3] 0.7% | viability [4] 101% | viability [5] 101% | inhibition [6] 2.75% | RAM network inhibition [7] 0.67%

CCN1C(=O)NC(c2cccnc2)C(C(=O)OC)=C1C (configuration not stated)
inactive: growth inhibition [1] -17.7% | growth inhibition [2] -5.54% | viability increase [3] -1.3% | viability [4] 99.5% | viability [5] 99.9% | inhibition [6] 0.735% | RAM network inhibition [7] 0.25%

CC(=O)N1CCN(c2ccc(NCc3ccc(C)s3)cc2)CC1
inactive: growth inhibition [1] -5.79% | growth inhibition [2] 8.29% | viability increase [3] -2.32% | viability [4] 99% | viability [5] 95% | inhibition [6] 1.92% | RAM network inhibition [7] 7.94%

Cc1ccc(Cl)cc1N1CCN(C(=O)COc2ccc(S(=O)(=O)NC(C)C)cc2)CC1
inactive: growth inhibition [1] 4.32% | growth inhibition [2] -7.2% | viability increase [3] -4.67% | viability [4] 37.3% | viability [5] 54.8% | inhibition [6] 1% | RAM network inhibition [7] 6.06%

COc1ccc(Cc2nc(-c3ccc(Br)o3)no2)cc1OC
inactive: growth inhibition [1] -14.4% | growth inhibition [2] -3.81% | viability increase [3] -0.22% | viability [4] 92.2% | viability [5] 81.2% | inhibition [6] 0.995% | RAM network inhibition [7] 4.17%
